Hep lipid drop: modulators of hepatic lipid droplet formation | AML12 mouse hepatocytes, oleate lipid droplets, BODIPY imaging | inhibition, % at 6.5 µM | actives 0.4% (n = 240,000);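 active means lipid droplet intensity inhibited by at least 50%, with more than 500 cells counted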
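System: AML12 hepatocytes (mouse). Probe or stimulus: oleic acid at 100 µM to induce lipid droplet formation. Times: overnight treatment with compound plus oleate. Detection: Image-based BODIPY and DAPI two-channel analysis. Evaluation: percent inhibition of filter-corrected integrated lipid droplet intensity per well.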
MDM2 E3 inh: Mdm2 E3 ligase (human) inhibition. actives 0.11% (n = 210,000). signal enhancement, % at 5 µM. cell-based MDM2 ubiquitination luciferase reporter, 2 h; 0 = plate control, 100 = twice control, blank-subtracted. AID 1230;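 active means signal enhancement of 30% or more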;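 further: luminescence tracks abundance of the self-degrading MDM2-luciferase fusion protein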
Target sequence (Q00987 whole entry, looked up, the tested form may be a part): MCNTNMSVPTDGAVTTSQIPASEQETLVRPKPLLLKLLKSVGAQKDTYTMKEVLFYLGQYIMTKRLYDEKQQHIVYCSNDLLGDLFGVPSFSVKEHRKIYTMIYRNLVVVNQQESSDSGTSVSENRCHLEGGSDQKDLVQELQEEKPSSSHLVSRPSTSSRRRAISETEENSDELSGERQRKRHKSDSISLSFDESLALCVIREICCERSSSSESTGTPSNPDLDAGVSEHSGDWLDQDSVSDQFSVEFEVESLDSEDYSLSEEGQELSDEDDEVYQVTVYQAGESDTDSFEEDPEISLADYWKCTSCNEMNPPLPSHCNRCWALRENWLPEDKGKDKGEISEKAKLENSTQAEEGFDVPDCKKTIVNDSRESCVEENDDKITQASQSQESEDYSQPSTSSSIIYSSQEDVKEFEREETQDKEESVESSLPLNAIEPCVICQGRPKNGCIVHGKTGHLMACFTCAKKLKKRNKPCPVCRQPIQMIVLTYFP
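system = mammalian cells stably expressing self-ubiquitinating, self-degrading MDM2 E3–luciferase fusion | quantity = 2000 cells per well seeded | incubation = 4 h cell settling then 2 h compound exposure, 37 °C | signal = SteadyLite luminescence, 15 min reagent step | benchmarks = plate control and blank wells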
p-CIP stab down: p/CIP protein destabilization. decrease of EGFP signal, % at 10 µM. actives 0.01% (n = 290,000). F442A p/CIP-EGFP cells, EGFP fluorescence, 16 h. Q05BA5. AID 1984;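 active means EGFP signal decrease of at least 30% at 10 µM or well 3 SD below plate mean, unless failing retest; inactive means the rest, including hits failing retest or dose response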
Hep lipid conf: hepatic lipid droplet formation inhibition, confirmed. shares compounds with Hep lipid drop. AML12 mouse hepatocytes, BODIPY lipid droplet imaging; droplets induced with 100 µM oleic acid. inhibition, % at 5.2 µM. actives 65% (n = 870). AID 463183;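 active means inhibition of lipid droplet metric at least 50%, with more than 300 cells in each of four replicates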
AML12 tox img: toxic to AML12 mouse hepatocytes in counter-screen. AID 463200. shares compounds with Hep lipid drop. DAPI nuclear morphology cytotoxicity imaging; active compounds read high; cells fed 100 µM oleate overnight. actives 3% (n = 870). z-score at 5 µM; in the data active means z-score above about 6.3;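 further: compound exposure lasted overnight at 37 °C before fixation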
AML12 tox conf: AML12 hepatocyte cytotoxicity, confirmed. cytotoxicity, % at 50 µM. AID 463219. AML12 mouse hepatocyte viability, ATP luminescence; cells loaded with 100 µM oleic acid. 530 tested, under 10 active. shares compounds with Hep lipid drop;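 active means cytotoxicity above 50% in each of four replicates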;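 further: compound exposure lasted overnight at 37 °C before the ATP read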
Numbers stand for hits; . = inactive; / = no result shown. Only a selection was taken, and hits are over-represented in it overall.

SMILES	Hep lipid drop	MDM2 E3 inh	p-CIP stab down	Hep lipid conf	AML12 tox img	others
Cc1cc(C)cc(-n2ncc3c2CCCC3NC(=O)C2CCC2)c1 (centres undefined)	.	/	.	/	/
CCN(C(=O)COC(=O)/C=C/c1ccccc1)C1CCCCC1	.	.	.	/	/
Cc1nn(C(C)C(=O)NCCc2ccccc2)c(=O)c2cc3occc3n12 (centres undefined)	.	/	.	/	/
O=C(O)c1ccccc1CSc1nc2ccccc2[nH]1	.	/	.	/	/
COc1ccc(/C=N/Nc2ccc(C(F)(F)F)cc2[N+](=O)[O-])cc1O	.	/	.	/	/
COC(=O)c1ccc(C(=O)NC2CCCc3c2cnn3-c2cc(F)cc(F)c2)nc1 (centres undefined)	.	/	.	/	/
COc1ccc(C(NC(=O)C(C)C)c2c(O)ccc3ccccc23)cc1 (centres undefined)	.	.	.	/	/
CCOc1ccc(CCNC(=O)CCCn2c(=O)c3cccn3c3cccnc32)cc1OCC	69.2	/	.	88.3	.	AML12 tox conf=.
COc1ccc(N2CCN(C(=O)Cn3ncc4c([nH]c5ccccc54)c3=O)CC2)cc1	.	/	.	/	/
CC1=C/C(=N\Nc2ccccc2[N+](=O)[O-])CC(C)(C)C1	76.8	.	.	114.7	.
Cc1ccc(C(C(=O)NC(C)(C)C)N(Cc2ccco2)C(=O)CCC(=O)Nc2ccccn2)cc1 (centres undefined)	50	/	.	.	.
O=C(NC1CCCc2c1cnn2-c1cc(F)cc(F)c1)c1ccccn1 (centres undefined)	63.8	/	.	100.5	.	AML12 tox conf=.
COCC1COS(=O)(=O)NC1(C)C (centres undefined)	.	/	.	/	/
Cc1cc(C(=O)NC2CCCc3c2cnn3-c2ccc(C)c(C)c2)nc(C)n1 (centres undefined)	58.3	/	.	.	.	AML12 tox conf=.
COc1cc(OC)cc(N(C(=O)CNC(=O)c2cccs2)C(C(=O)NCC2CCCO2)c2ccc(OC)c(OC)c2)c1 (centres undefined)	.	.	.	/	/
Cc1cc(=O)n2[nH]c(-c3ccc(F)cc3)nc2n1	/	.	.	/	/
COc1ccc(-n2c(N)c(C(=O)Nc3c(C)n(C)n(-c4ccccc4)c3=O)c3nc4ccccc4nc32)cc1	.	.	.	/	/
CCCOc1ccc(N2C(=O)CC(N(CCOC34CC5CC(CC(C5)C3)C4)C(C)=O)C2=O)cc1 (centres undefined)	.	.	.	/	/
CN1CCCN(S(=O)(=O)c2ccc(O)c(C(=O)O)c2)CC1	.	/	.	/	/
Cc1ccn2c(C=O)c(-c3ccc(F)cc3)c(C=O)c2c1	.	.	.	/	/
Cc1cccc(NC(=O)CSc2nc3ccccc3nc2N2CCCC2)c1C	55.2	/	.	.	.
CCn1cc(C(=O)N(C)c2ccc(OC)cc2)c2cc(OC)c(OC)cc2c1=O	68.4	/	.	.	.
Nc1ccc(-c2cc3ccccc3oc2=O)cc1	.	/	.	/	/
COc1ccc(NC(=O)C2CCCN(CCCc3ccccc3)C2)cc1OCC(C)C (centres undefined)	.	/	.	/	/
Nc1[nH]n(-c2ccccc2)c(=O)c1N=Nc1ccc2ncsc2c1	.	.	.	/	/
SMILES	Hep lipid drop	MDM2 E3 inh	p-CIP stab down	Hep lipid conf	AML12 tox img	others
Cn1cccc1/C=C1\SC(=S)N(NC(=O)c2ccccc2Cl)C1=O	.	.	.	/	/
COc1ccc(-c2oc3ccc(-c4cc(OC)c(OC)c(OC)c4)cc3c2C#Cc2ccsc2)cc1	/	/	.	/	/
CCC(C)(C)NC(=O)C(c1ccc(OC)cc1)N(Cc1ccccc1)C(=O)CCC(=O)Nc1cc(C)on1 (centres undefined)	54	/	.	92	.	AML12 tox conf=.
COc1c(/C=N/Nc2ccc([N+](=O)[O-])cc2[N+](=O)[O-])c(C)nn1-c1ccccc1	/	.	.	/	/
COc1cc(/C=N/N2CCN(C3c4ccccc4-c4ccccc43)CC2)ccc1O	.	.	.	/	/
Cc1cccc(CN2C(=O)N/C(=C/c3cc(C)n(-c4cc(C)ccn4)c3C)C2=O)c1	80.9	.	.	105.1	.	AML12 tox conf=.
COc1ccc2c(c1OC)C(=O)N(c1ccc(OCc3ccccc3)cc1)C2=O	/	/	.	/	/
O=[N+]([O-])c1sccc1CS(=O)(=O)c1ccccc1	71	.	.	.	.
CCOC(=O)C1=C(C)NC(=O)NC1/C=C/c1ccccc1 (centres undefined)	62.1	.	.	.	.
COc1ccc(/C=C(/NC(=O)c2cccs2)C(=O)Nc2ccc(C)cc2)cc1OC	61	.	.	100	.	AML12 tox conf=.
Cc1ccc(-c2c(C(=O)N/N=C/C3CC=CCC3)nnn2-c2nonc2N)cc1 (centres undefined)	.	/	.	/	/
CCN(C(=O)COC(=O)c1[nH]c(=O)[nH]c(=O)c1N)c1ccccc1	.	.	.	/	/
N#Cc1cccnc1N1CCN(C(=O)c2cccs2)CC1	.	/	.	/	/
O=C(O)c1ccc([N+](=O)[O-])c(CS(=O)(=O)c2ccccc2)c1	/	/	.	/	/
CC1CCCCN1Cc1c(O)ccc2c(=O)c(-c3ccccc3)coc12 (centres undefined)	87	/	.	.	.
CCC1CCCCN1Cc1c(O)ccc2c(=O)c(-c3ccccc3)coc12 (centres undefined)	.	/	.	/	/
Cc1cc(C)cc(NC(=O)CSc2nc3ccccc3nc2N2CCCCC2)c1	.	/	.	/	/
CCn1cc(C(=O)NC2CCCc3c2cnn3-c2cccc(C)c2C)cn1 (centres undefined)	.	/	.	/	/
COc1ccc(C(=O)NC2CCCc3c2cnn3-c2cccc(C)c2C)o1 (centres undefined)	50.5	/	.	88.4	.	AML12 tox conf=.
O=C(/C=C/c1cccs1)Nc1ccncc1	.	.	.	/	/
O=C(c1nn2c(C(F)(F)F)cc(-c3cccs3)nc2c1Cl)N1CCCc2ccccc21	53.4	.	.	.	.
COc1ccc(NC(=O)CSc2nc3ccccc3nc2N2CCCC2)cc1Cl	64.4	/	.	96.4	.	AML12 tox conf=.
COC(=O)C1=C(C(=O)OC)SC(=C2C(=S)C(C)(C)N(C(=O)C(C)C)c3ccccc32)S1	57	.	.	102	.	AML12 tox conf=.
CC(C)OC(=O)/C(=C\c1ccc2c(c1)c1ccccc1n2C)NC(=O)c1ccccc1	/	.	.	/	/
c1ccc2sc(N3CCCN(Cc4nc(-c5cnccn5)no4)CC3)nc2c1	.	.	.	/	/
SMILES	Hep lipid drop	MDM2 E3 inh	p-CIP stab down	Hep lipid conf	AML12 tox img	others
COc1ccc2nc(N=Nc3ccc(O)c4ccccc34)sc2c1	70.6	.	.	104.7	.
COc1ccc(CCNC(=O)Cn2c(-c3nonc3N)nc3ccccc32)cc1OC	/	.	.	/	/
COc1ccc(C2C(C(=O)N3CCOCC3)CCC(=O)N2c2cc(OC)c(OC)c(OC)c2)cc1 (centres undefined)	.	.	.	/	/
Cc1ccc(C)c(NC(=O)C(=O)NCc2ccccn2)c1	.	.	.	/	/
CCN(c1ccccc1)c1nc2nonc2nc1NCCO	.	.	.	/	/
CC(C)(C)N=C1C([N+](=O)[O-])=CC=C2C1=NC1(CCCCC1)N2O	.	.	.	/	/
CCOc1ccc(NC(=O)CSc2nc3ccccc3nc2N2CCCC2)cc1	81.1	/	.	106.3	.	AML12 tox conf=.
CCOc1ccc(CCNC(=O)CCc2nc(-c3ccc(OC)cc3)no2)cc1OCC	69	.	.	108	.	AML12 tox conf=.
CSc1ccc(CN2CCN(C3CCCC3)C(CCO)C2)cc1 (centres undefined)	55	.	.	.	.
